Results pooled from the literature.
Compare with care: the assays were run in different laboratories.
Target: Tyrosine-protein kinase Srms (SRMS, Homo sapiens, UniProt Q9H3Y6)

| Compound | read-out | mode | technique | concentration | measurement | result |
| --- | --- | --- | --- | --- | --- | --- |
| Cc1cc(-n2nc(Cc3cc(F)cc(C(F)(F)F)c3)nc2C)ccc1C(N)=O | cell-free assay |  | competition with immobilised ligand | 1 µM | remaining binding | 98% |
| C[S+]([O-])c1ccc(-c2nc(-c3ccncc3)c(-c3ccc(F)cc3)[nH]2)cc1 (stereo not drawn) | cell-free assay |  |  | 0.5 µM | remaining signal | 102% |
| CN1CC(Oc2cnc(C#N)cc2-c2ccn3nc(NC(=O)C4CC4)cc3c2)C1 | enzyme activity | inhibitor |  | 1 µM | inhibition | 4% |
| Cc1ccc(C(=O)NCc2ccsc2)cc1C#Cc1cn(C(C)C)c2ncnc(N)c12 | enzyme activity | inhibitor |  | 1 µM | activity vs control | 31% |
| CC(C)(C)c1nc2c(s1)c1nc(N)ncc1c1ccc(NS(=O)(=O)c3c(F)cccc3F)c(F)c12 | enzyme activity | inhibitor | radiometric | 1 µM | remaining activity | 70% |
| COc1cc2ncnc(Nc3ccc(Oc4ccccc4)c(C)c3C)c2cc1OC | enzyme activity | inhibitor |  | 1 µM | inhibition | 24% |
| FC(F)(F)c1ccc2c(c1)nc(-c1cccnc1)n2C1CC1 | cell-free assay |  | competition with immobilised ligand | 1 µM | remaining binding | 95% |
| O=C(Nc1cnn(-c2csc(C(=O)NC3COC3)c2)c1)Nc1ccccc1Cl | enzyme activity | inhibitor |  | 5 µM | remaining activity | 99.8% |
| O=C1NC(=O)c2cc(Nc3ccc(F)cc3)c(Nc3ccc(F)cc3)cc21 | cell-free assay |  |  | 0.5 µM | remaining signal | 95.5% |
| O=C(Nc1cnn(-c2csc(C(=O)NC3COC3)c2)c1)Nc1c(F)cccc1Cl | enzyme activity | inhibitor |  | 5 µM | remaining activity | 105% |
| CNCc1ccccc1-c1csc([C@H](C)Nc2nc(C)nc3cc(OC)c(OC)cc23)c1 | cell-free assay |  | competition with immobilised ligand | 1 µM | remaining binding | 88% |
| CNC(=O)c1cc2c(Oc3ccc(NC(=O)C4(C(=O)Nc5ccc(F)cc5)CC4)cc3)ccnc2cc1OC | enzyme activity | inhibitor | radiometric | 1 µM | inhibition | 97% |
